System: MS2 coat protein
Test: apparent Kd, MS2 coat protein; higher = weaker binding; RNA-MaP array; FMN 200 µM where present
How it was run: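 The titrant was SNAP-549-labelled MS2 coat protein, run from 0.7 or 1.5 nM in doubling steps to 3 µM. It was applied to designs transcribed by stalled E. coli RNA polymerase on Illumina sequencing-chip clusters, without ligand first and then with constant ligand, in 100 mM Tris-HCl pH 7.5, 80 mM KCl, 4 mM MgCl2, BSA, DTT, yeast tRNA and Tween-20. The apparent Kd is the median of filtered per-cluster binding-curve fits, with green signal normalised to red-channel RNA signal and control-cluster median Fmax.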

[1] = designed as: OFF switch for flavin mononucleotide, no ligand
[2] = ligand present: flavin mononucleotide, designed as: OFF switch for flavin mononucleotide
[3] = designed as: ON switch for flavin mononucleotide, no ligand
[4] = ligand present: flavin mononucleotide, designed as: ON switch for flavin mononucleotide

Sequence | apparent Kd [1] [nM] | apparent Kd [2] [nM] | apparent Kd [3] [nM] | apparent Kd [4] [nM]
UGCCAAGCAGGAUAUGCACGUAAUAACAUGAGGAUCACCCAUGUGACCGAUUUAUAUUCUGCAGAAGGGCUUGGAU | 54.9 | 152 | – | –
ACAGAUGCUGACAUGAGGAUCACCCAUGUUAGAUUGUUAUGUCAGGAUAUUAUCUGGCAACCAGAUGAGAAGGGACCAUCUGUG | – | – | 16.5 | 7.33
GACUAGGCAGGAUAUACAUGAGGAUCACCCAUGUGUCUGCGUUAAGCACGUGAAGACGGUAGAAGGGCCUACAC | 14.4 | 18.1 | – | –
AAUUAGGUCACAGGAUAUACAACUUCCAAUGCUGUAGAAGGGUGUCACAUACUUAGCUGACAUGAGGAUCACCCAUGUAUCCAC | – | – | 184 | 70.5
CACUGCAAUGUAGGAUAUCGACUGGAAUACAGUCGAGAAGGACAUGAGGAUCACCCAUGUACUAAUAGUGAUAAUAAAGCAGUG | 14.6 | 54.1 | – | –
UUGUUGUGAGGAUAUCCAAUAUAUGACAUGAGGAUCACCCAUGUUUCCACUCGUACCUCCGGAGAAGGCACUUAUU | 31.7 | 28.7 | – | –
GCGGUCAACGUAGGAUAUCUUCAGCCACAGCGCAUUGCUGUACAUGAGGAUCACCCAUGUCCUGGAGAGAAGGACGGACGGCAG | – | – | 123 | 34.2
GAACGUGAGACGACCGUGGGUACAUGAGGAUCACCCAUGUGCAGAAGGCGAAUAUGACGAUGUGUCGAGGAUAUGCACAGCUCA | 22.4 | 97.6 | – | –
UGGUACUAGGGAGGAUAUGGGAAGAUACAUGAGGAUCACCCAUGUUUAAGAAUGCCGAGAGGUAACUAGAAGGCCCUAGUACCU | – | – | 455 | 15.1
GAACGUGACAUGAGGAUCACCCAUGUUGCCUGAGCCAGGUCGUAGGAUAUCCUGUUGAUUAAUUUGGAGAAGGGCGACUGGGAG | – | – | 46.5 | 18.3
CAUGUCCUCACAGGAUAUGCAAUGUAUUUCAUUGCAGAAGGGUGAAUACAUGAGGAUCACCCAUGUGGACAUGAUAUAUUUAAG | – | – | 880 | 76.6
UAUAUGUGAGGAUAUCAGGUGUGCUAGCGAACUGGUACAUCUGAGAAGGCACAUGAGGAUCACCCAUGUAUCUU | 27.7 | 105 | – | –
UACAUGAGGAUCACCCAUGUUUUGUCGUGUAUGGUAUUUAUCUAGGAUAUCGUGUUAUUUAACCACGAGAAGGAGAGUAUCAAU | 27.5 | 26.7 | – | –
GUCAUACAUGAGGAUCACCCAUGUAAGGAUAUGCUAGCGGUCGGCUGACUGACUGCUAGCAGAAGGUACAUGAU | 64.1 | 90 | – | –
CGUGGUUGGGAGGAUAUGCACGUGAACGCUAUUGUAGAAGGUCCGACAUGAGGAUCACCCAUGUAGGUGUCACG | 168 | 147 | – | –
AUCGGUCCGUAGAAGGGUGACAUGAGGAUCACCCAUGUGCCGUGUGCAUUUAUGCAUCCACGGCCACAGGAUAUACGGAGUUGA | – | – | 34.9 | 25.4
CCCAAACUUGGGUUUAAUGGUUCAUAGGAUAUGCUUGUACAUGAGGAUCACCCAUGUACUAUUGUGCAGAAGGGUGCAUGGCAA | – | – | 39.8 | 26.3
UAAAUGUGAGGAUAUCAGGUGUGCUAGCGAACUGGUACAUCUGAGAAGGCACAUGAGGAUCACCCAUGUUCCUU | 17 | 61.5 | – | –
CCUACGUGAGGAUAUGCAACUAACACGUUAGACAAAUAGUUGCAGAAGGCACAUGAGGAUCACCCAUGUGAACC | 29.8 | 34.9 | – | –
UGUUGUAUUACAGGAUAUCUAGUAUUUUUAUUCAGAGAAGGGUAUUCACAUGAGGAUCACCCAUGUAUAUACGAGGAAGUUGUG | – | – | 45.2 | 46.2
CAGCGCUGUUGAGAGGAUAUGCGGUGAUGGACAUGAGGAUCACCCAUGUUAGCGACAGCAUUACGGUAGAAGGCUCCACAGCUGC | – | – | 22.9 | 13.8
UGUGAGUUGAUGUUAGAUCGGAGUACAUGAGGAUCACCCAUGUAGGAUAUUCAAAGACGCAGAUAGAAGAAGGACAUAGGUUUC | 15.2 | 14.3 | – | –
AACGGGUGGGUAGGAUAUGGCUAUGUCUCAUUGCUAGAAGGGCCAGCUGCUACAUGAGGAUCACCCAUGUCGUAGUGCACCCAG | – | – | 72.4 | 40.3
GAAGAACAUGAGGAUCACCCAUGUGAUUCGCAUGUAGGAUAUGGGCACGCGCCCGCGUGUCUAGAAGGACAGGCUA | – | – | 69.3 | 109
GCCGAUUAAGUCAGGAUAUACCUAUGGAUACAUAGGUAGAAGGGACAUGAGGAUCACCCAUGUUCCUCACCGGC | 14.8 | 21.8 | – | –
UUAUUUCCUCAUGUACAUGAGGAACAUGAGGAUCACCCAUGUAGAAGGAUUUCAAUAAAAUUAAAAUAGGAUAUACAUAUAUUU | 68.3 | 81.6 | – | –
UCGAAAAUGCAAGGAUAUCAAUUAUAGCUAAAUUAGACAUGAGGAUCACCCAUGUAAAUAUGGAGUGAGAAGGUGCAAUAAUUU | – | – | 453 | 174
UGGGUUACAGGAUAUACAUGAGGAUCACCCAUGUCAUGUUUCGUGGCGGAUAGCUCGAGUAGAAGGGUGCAUCC | 50 | 60.4 | – | –

Sequence | apparent Kd [1] [nM] | apparent Kd [2] [nM] | apparent Kd [3] [nM] | apparent Kd [4] [nM]
GGCAAGUCAGGAUAUGCGAAGUCAGGACACACACUGACGAAGCAGAAGGGACAUGAGGAUCACCCAUGUAAGCC | 31.9 | 19.9 | – | –
AUCAGCUCGUGAGGAUAUACGUCACUGCUUCGGCAGUGUGGUAAGAUCACAUGAGGAUCACCCAUGUAGAAGGCACGAGCUGAU | 21.4 | 471 | – | –
UGGUACAUGGGAGGAUAUCCUCAAGAGACAUGAGGAUCACCCAUGUAUUAUAUGCCUCUUGGCAUGGAGAAGGCCCAUGUACCU | – | – | 56.2 | 55.4
GAGAGAGGGUGAGGAUAUUUAGUGAUAAUGAUAAGAGAAGGCACAGACAUGAGGAUCACCCAUGUGGGAAUAAUCCAGAGAGAG | – | – | 298 | 290
AAUGUUUGAUUCCACUUAUACAUGAGGAUCACCCAUGUUAUCGAGGAUAUGCAUUAGAGCGUUUAGCAGAAGGCGAUGUAAUUG | 7.41 | 20.3 | – | –
AUAAGCUCGUCAGGAUAUGCGACACUGUGUCAGCAGUGUGGUAUGAUCACAUGAGGAUCACCCAUGUAGAAGGGACGAGCUUAU | 6.34 | 14.3 | – | –
UUUUAACAUGAGGAUCACCCAUGUGAGGAUAUCGAAAUUUAUAUUAAUAUUUAUAAAUCGAGAAGGCACAUUUU | 135 | 124 | – | –
AAUUAACUCACAGGAUAUAGCAGAGGUCGAGUGAACUUACACGCGACGAGGCUAGAAGGGUGACCACAUGAGGAUCACCCAUGU | – | – | 872 | 103
GGACAUUUACAGAAGGGCAAUUUAUUUAUUGAUUAUUUAGUUCUGUUUUGCAGGAUAUGUAAUACAUGAGGAUCACCCAUGUCC | – | – | 188 | 74
UAUGUUUCGCAGAAGGGAACGGUUUAUAACAAUUCAGGAUAUGCGACAUGAGGAUCACCCAUGUAGCAGUAUAUAGGGUUGAAU | 7.5 | 45.9 | – | –
AAAUCUUACGAAGGAUAUACAAACAUGAGGAUCACCCAUGUGUGUUUCGUGUUACUGAAAUUCGGGUAGAAGGUCGUAGACAUA | 27.7 | 19.2 | – | –
AUAUACAUUCGAGGAUAUCGUUAAAAUGUUAUGCGAGAAGGCGAGUCAUGAUUUAUUAUUUAGGACAUGAGGAUCACCCAUGUA | – | – | 40.2 | 33.1
AAGUGUGGAUGAGGAUAUCAGCUGUAACUGACGUCGACAUGAGGAUCACCCAUGUUGCUAUAGGGUGAGAAGGCAUUUGCGCAA | – | – | 585 | 75.1
AGGUACAACGGAGGAUAUAAUAGUCUAUAGACGUUAGAAGGCCGGGCCUUCACAUGAGGAUCACCCAUGUCUCUGGAGGCGCCU | – | – | 20.8 | 16.9
GGCUCGAGGGUCUCCGCGUUCACAUGAGGAUCACCCAUGUAACAGGAUAUCGGGCCAAAGGGCAGCGAGAAGGGUUACUUGGGC | 6.43 | 14.6 | – | –
GAAAACAGAGGAUAUACAUGAUUAUGACGAAAGUCAUAAAAACAUGAGGAUCACCCAUGUAGAAGGCUGAAGAA | 185 | 201 | – | –
CUGUUCCGUGUAGGAUAUGCAUAUUCCCAUUAUGCAGAAGGACAUGAGGAUCACCCAUGUAUGUUAUUAUCAUGUGUUACAUGC | 44.4 | 453 | – | –
AAAUCCUACGAAGGAUAUACAAACAUGAGGAUCACCCAUGUGUGUUUCGUGUAACUGGAAUUCGGGUAGAAGGUCGUAGACAUA | 33.2 | 20.8 | – | –
ACGUUGUCAGGAUAUCGUUAAUUUAGUUGUUUGUAUUAGUUCGAGAAGGGACAUGAGGAUCACCCAUGUUUGCU | 24.4 | 27.1 | – | –
CGGUGACGUGUAGGAUAUGGCGAUGGGUUUUGGCCAGAAGGACAUGAGGAUCACCCAUGUGGUAGAGGGCUGGCGGCCGCCCGU | 26.5 | 60 | – | –
UGAAUGUAGGAGAAGGAGGACUUCAUGAGGAUCACCCAUGUGUUAGGACUUAGGAUAUUUGACGACAUGAGGAUCACCCAUGUG | – | – | 62.5 | 55.7
GGGUACAUGGGAGGAUAUCCUCAUGAGACAUGAGGAUCACCCAUGUAUUAUAAGCCGAAAGGCAAGGAGAAGGCCCAUGUACCG | – | – | 30.2 | 17
GAUCGAAACACUCCUUACACUACAUGAGGAUCACCCAUGUAGCAGGAUAUCAUUGCUCCUCGCUGUGAGAAGGGCUACGGGCGA | 7.3 | 14 | – | –
CCGGAAACGGGUAGCUGACAUGAGGAUCACCCAUGUGAAACACAGGAUAUGGAUCCUAAUUGGAUCCAGAAGGGUGUCAGCUAC | – | – | 247 | 37.2
GAGAAGAGGGAAGGAUAUACAUGAGGAUCACCCAUGUAGAUAGGUUUAAUAGGUUGUUGUUGUUUGUAGAAGGUCCGGUUUGUU | 18 | 16.8 | – | –
UUACUCAUGUAAGGAUAUGCAGCCGUUUCGGCUGCAGAAGGUACUAUAAUACAUGAGGAUCACCCAUGUCUCUAUUAUUUAGUG | – | – | 52.8 | 87.5
AUGCUAUAUGUAGGAUAUUCAAAGAAAGAGAAUGAAGAAGGACAUGAGGAUCACCCAUGUAAAAUGUAGAUAGAUAUCAUACAU | 18 | 14 | – | –
